Shown are actives, neighbours in structure and some others; about 5.3% of the full set was active somewhere.
CSC inhib = cancer stem cell viability inhibitors, primary screen, luminescence; cancer stem cell-like cells viability; inhibition, % at 7.5 µM; 300,000 tested, 1.1% active; AID 2717, 2010; in the data active means inhibition above about 75%; tested in HMLE shEcad cells
Beta cell apopt = inhibitors of cytokine-induced beta cell apoptosis, primary screen, luminescence. 300,000 tested, 0.8% active. INS-1E cytokine-induced death, ATP luminescence, 48 h; percent of positive-control rescue, neutral wells zero. protection from apoptosis, % (test concentration not listed);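 active means Every replicate reaches about 75%, or at least half do and their mean reaches it too, limit read from the data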;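 further: higher means more ATP so stronger rescue from cytokine killing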
Calb FLC = C. albicans growth inhibition with fluconazole, primary screen, CaCi-2 strain, Alamar Blue fluorescence. C. albicans CaCi-2 (fluconazole-resistant clinical isolate) + fluconazole, 48 h. growth inhibition, % (test concentration not listed). 300,000 tested, 0.57% active. AID 1979, 2009;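 active means growth inhibition above about 58% in most replicates, limit read from the data, passing the limit was not always enough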;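 further: all wells also contain fluconazole at 8 µg/ml as a sub-toxic cotreatment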
Mdm2-MdmX inh = inhibitors of human Mdm2-MdmX association, primary screen, cell-based, luminescence, split luciferase, SaOS-2, uHTS. Protein Mdm4 (Homo sapiens) + E3 ubiquitin-protein ligase Mdm2 (Homo sapiens), …. SaOS-2 split-luciferase Mdm2/MdmX complementation. inhibition, % at 8 µM. 330,000 tested, 3% active. AID 485346, 2010;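 active means inhibition of at least 50% at 8 µM in the primary screen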
Target sequence (O15151 whole entry, looked up): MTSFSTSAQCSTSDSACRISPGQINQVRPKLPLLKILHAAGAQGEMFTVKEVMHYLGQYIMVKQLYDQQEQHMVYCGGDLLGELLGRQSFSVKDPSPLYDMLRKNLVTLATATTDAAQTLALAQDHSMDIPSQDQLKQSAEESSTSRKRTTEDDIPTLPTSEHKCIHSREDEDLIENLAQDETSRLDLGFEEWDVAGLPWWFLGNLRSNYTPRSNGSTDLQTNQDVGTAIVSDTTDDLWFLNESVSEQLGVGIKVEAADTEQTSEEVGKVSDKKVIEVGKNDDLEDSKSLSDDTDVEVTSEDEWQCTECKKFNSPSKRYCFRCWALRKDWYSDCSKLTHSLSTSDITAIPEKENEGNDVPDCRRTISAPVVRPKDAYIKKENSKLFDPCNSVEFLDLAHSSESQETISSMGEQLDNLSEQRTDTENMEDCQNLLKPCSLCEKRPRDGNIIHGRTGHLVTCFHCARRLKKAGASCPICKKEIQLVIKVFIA
Target sequence (Q00987 whole entry, looked up): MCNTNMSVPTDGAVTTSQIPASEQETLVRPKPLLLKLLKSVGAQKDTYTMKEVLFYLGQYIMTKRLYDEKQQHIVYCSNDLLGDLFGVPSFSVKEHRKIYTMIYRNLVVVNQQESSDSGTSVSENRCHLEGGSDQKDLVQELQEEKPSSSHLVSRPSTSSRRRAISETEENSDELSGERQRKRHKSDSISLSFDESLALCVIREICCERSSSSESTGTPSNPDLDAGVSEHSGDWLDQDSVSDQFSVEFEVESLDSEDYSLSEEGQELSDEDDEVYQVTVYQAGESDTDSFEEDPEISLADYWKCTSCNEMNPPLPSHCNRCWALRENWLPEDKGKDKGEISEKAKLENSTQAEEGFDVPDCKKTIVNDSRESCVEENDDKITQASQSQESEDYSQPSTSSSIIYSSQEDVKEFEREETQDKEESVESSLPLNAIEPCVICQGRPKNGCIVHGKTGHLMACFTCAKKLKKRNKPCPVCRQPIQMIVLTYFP
T cruzi repl = inhibitors of intracellular T. cruzi growth, primary screen, luminescence, NIH3T3 host cells; inhibition, % (test concentration not listed); 300,000 tested, 1.4% active; T. cruzi beta-gal in NIH3T3, 90 h;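 active means mean inhibition across valid replicates above about 55%, limit read from the data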;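 further: signal also drops with host cell toxicity which is not excluded here; higher percent means less beta-gal luminescence so fewer parasites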
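System: Mouse NIH/3T3 fibroblasts infected with β-gal-expressing T. cruzi Tulahuen C4 | Quantity: NIH/3T3 cells, 5,000 per well | Reagent: 5000 reporter trypomastigotes per well | Dosing: Compound pinned at 50 nL/well, DMSO | Schedule: 3 h host attachment, then at least 90 h co-culture | Detection: GalScreen luminescence, 60 min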
NLRP3 yeast inh = NALP3 inflammasome inhibitors in reconstituted yeast, primary screen, luminescence, uHTS; Yeast reconstituted NLRP3/ASC/caspase-1, beta-gal luminescence, 24 h; inhibition, % at 10 µM; 330,000 tested, 0.39% active; AID 2825, 2010;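 active means inhibition of 50% or more; inactive means inhibition below 50%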
Mdm2 MdmX conf = Mdm2-MdmX complex disruptors, retested hits, confirmation, luminescence, single concentration. shares compounds with Mdm2-MdmX inh. Mdm2-MdmX binding, luminescent assay. inhibition, % at 8 µM. 10,000 tested, 55% active. AID 489028, 2010; in the data active means inhibition above about 40%
FLuc counter = full-length luciferase signal inhibition, confirmation, counter-screen for Mdm2/MdmX interaction inhibitor project, cell-based, single concentration, SaOS-2; AID 504607, 2011; 6,200 tested, 77% active; shares compounds with Mdm2-MdmX inh; SaOS-2 full-length luciferase counterscreen, luminescence; inhibition, % at 8 µM;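 active means mean inhibition at 8 µM reaching about 37%, which flags the compound as non-specific, limit read from the data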;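 further: p53-null SaOS-2 cells with luciferase driven by a doxycycline-inducible promoter; compound on cells about two nights before reading with doxycycline added after day one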
Hits are given with their value.

`COc1ccc(S(=O)(=O)n2nc(-c3ccc(Cl)cc3)cc2N)cc1` gave CSC inhib inactive, Beta cell apopt inactive, Calb FLC inactive, Mdm2-MdmX inh 51, T cruzi repl inactive, NLRP3 yeast inh inactive, Mdm2 MdmX conf 52 and FLuc counter 59.
For CCOC(=O)C1=C(COC(=O)CNC(=O)c2cc(OC)c(OC)c(OC)c2)NC(=O)NC1C (centres undefined) the results were CSC inhib inactive, Beta cell apopt inactive, Calb FLC inactive, Mdm2-MdmX inh inactive, T cruzi repl inactive and NLRP3 yeast inh inactive.
Screening Cc1cc(C)cc(NC(=O)CCc2nc3sc4c(c3c(=O)[nH]2)CCCC4)c1 returned CSC inhib 89.0, Calb FLC inactive, Mdm2-MdmX inh 82.1, T cruzi repl inactive, NLRP3 yeast inh inactive, Mdm2 MdmX conf 94.4 and FLuc counter 95.8.
Screening Nc1nonc1C(=O)NCCNCc1cc(Br)ccc1OCc1ccccc1F returned CSC inhib inactive, Beta cell apopt inactive, Calb FLC inactive, Mdm2-MdmX inh inactive, T cruzi repl inactive and NLRP3 yeast inh inactive.
For CSc1ccc(C(=O)C2CCCN(Cc3cccn3-c3cccnc3)C2)cc1 (centres undefined) the results were Beta cell apopt inactive, Calb FLC inactive, Mdm2-MdmX inh inactive, T cruzi repl inactive and NLRP3 yeast inh inactive.
For O=C(NNC(=O)c1ccccc1OCc1ccccc1)c1ccccc1O the results were CSC inhib inactive, Beta cell apopt 86, Calb FLC inactive, Mdm2-MdmX inh 64, T cruzi repl inactive, NLRP3 yeast inh inactive, Mdm2 MdmX conf 70 and FLuc counter inactive.
Screening Cc1ccc(-c2nn(-c3ccccc3)cc2CSC(=N)N)cc1 returned CSC inhib inactive, Beta cell apopt inactive, Calb FLC inactive, Mdm2-MdmX inh 52, T cruzi repl inactive, NLRP3 yeast inh inactive and Mdm2 MdmX conf inactive.
`Cc1ccc(NC(=O)C2=CCN(S(=O)(=O)c3ccc(F)cc3)CC2)cc1` gave CSC inhib inactive, Calb FLC inactive, Mdm2-MdmX inh inactive, T cruzi repl inactive and NLRP3 yeast inh inactive.
`CCCCn1c(SCC(=O)NC2CCS(=O)(=O)C2)nnc1-c1ccc(OC)cc1` (centres undefined) gave CSC inhib inactive, Beta cell apopt inactive, Calb FLC inactive, Mdm2-MdmX inh inactive, T cruzi repl inactive and NLRP3 yeast inh inactive.
Cn1c(=O)c(Nc2ccc(Cl)cc2)c2c3c(cccc31)C(=O)c1ccccc1-2 was read as CSC inhib inactive, Beta cell apopt inactive, Calb FLC inactive, Mdm2-MdmX inh 51, T cruzi repl inactive, NLRP3 yeast inh inactive and Mdm2 MdmX conf inactive.
For CCOC(=O)c1nnc(-c2ccc(C)cc2)nc1Sc1ccccc1Cl the results were CSC inhib inactive, Beta cell apopt inactive, Calb FLC inactive, Mdm2-MdmX inh 54, T cruzi repl inactive, NLRP3 yeast inh inactive and Mdm2 MdmX conf inactive.
O=c1oc(-c2ccccc2Br)nc2ccccc12 was read as CSC inhib inactive, Calb FLC inactive, Mdm2-MdmX inh 65, T cruzi repl inactive, NLRP3 yeast inh inactive, Mdm2 MdmX conf 50 and FLuc counter 47.
`Cc1ccc(-c2nc3cccnc3s2)cc1NC(=O)c1ccco1` gave CSC inhib inactive, Beta cell apopt inactive, Calb FLC inactive, Mdm2-MdmX inh inactive, T cruzi repl inactive and NLRP3 yeast inh inactive.
For COc1ccc(CC2=CC(=O)c3ccccc3C2=O)cc1 the results were CSC inhib inactive, Calb FLC inactive, Mdm2-MdmX inh 54.8, T cruzi repl inactive, NLRP3 yeast inh inactive and Mdm2 MdmX conf inactive.
CN(C)S(=O)(=O)c1ccc(C(=O)OCC(=O)Nc2ccc(OC(F)F)cc2)cc1 was read as CSC inhib inactive, Beta cell apopt inactive, Calb FLC inactive, Mdm2-MdmX inh inactive, T cruzi repl inactive and NLRP3 yeast inh inactive.
Screening COCCCNC(CC(=O)Nc1cc(C)cc(C)c1)C(=O)O (centres undefined) returned CSC inhib inactive, Beta cell apopt inactive, Calb FLC inconclusive, Mdm2-MdmX inh inactive, T cruzi repl inactive and NLRP3 yeast inh inactive.
COc1cc(OC)cc(-c2nnc(NC(=O)CCS(=O)(=O)c3ccc(C)cc3)o2)c1 was read as Beta cell apopt inactive, Calb FLC inactive, Mdm2-MdmX inh 51, T cruzi repl inactive, NLRP3 yeast inh inactive, Mdm2 MdmX conf 61 and FLuc counter 72.
`FC(F)(F)c1cnc(NNC(=S)Nc2ccc(Cl)cc2)c(Cl)c1` gave CSC inhib inactive, Beta cell apopt 93.4, Calb FLC inactive, Mdm2-MdmX inh 90.3, T cruzi repl inactive, NLRP3 yeast inh inactive, Mdm2 MdmX conf 66.5 and FLuc counter inactive.
CCOCCCNC(=O)c1cc2c(s1)-c1ccccc1SC2 was read as CSC inhib inactive, Beta cell apopt inactive, Calb FLC inactive, Mdm2-MdmX inh inactive, T cruzi repl inactive and NLRP3 yeast inh inactive.
`COc1ccc(NC(=O)c2nnn(CC(=O)Nc3ccc4c(c3)OCO4)c2N)c(OC)c1` gave CSC inhib inactive, Beta cell apopt inactive, Calb FLC inactive, Mdm2-MdmX inh 52, T cruzi repl inactive, NLRP3 yeast inh inactive and Mdm2 MdmX conf inactive.
For CCNC(=S)N/N=C/c1c(Cl)cccc1Cl the results were CSC inhib inactive, Beta cell apopt inactive, Calb FLC inactive, Mdm2-MdmX inh inactive, T cruzi repl inactive and NLRP3 yeast inh inactive.
For CN(C)CCNC(=O)c1cc2c(s1)-c1ccc(Cl)cc1SC2 the results were CSC inhib 102.3, Beta cell apopt inactive, Calb FLC inactive, Mdm2-MdmX inh 100.3, T cruzi repl inactive, NLRP3 yeast inh inactive, Mdm2 MdmX conf 87.3 and FLuc counter 56.8.
Cc1ccc(OCC(=O)N/N=C\c2ccc(O)c([N+](=O)[O-])c2)c([N+](=O)[O-])c1 was read as CSC inhib inactive, Beta cell apopt inactive, Calb FLC inactive, Mdm2-MdmX inh inactive, T cruzi repl inactive and NLRP3 yeast inh inactive.
`COc1ccc(Br)cc1C(C[N+](=O)[O-])c1c(N)n(C)c(=O)n(C)c1=O` (centres undefined) gave CSC inhib 83.4, Beta cell apopt inactive, Calb FLC inactive, Mdm2-MdmX inh 50.5, T cruzi repl inactive, NLRP3 yeast inh inactive and Mdm2 MdmX conf inactive.
CN(C)c1ccc(N=Cc2nc(-c3ccccc3)oc2O)cc1 was read as CSC inhib inactive, Beta cell apopt inactive, Calb FLC inactive, Mdm2-MdmX inh inactive, T cruzi repl inactive and NLRP3 yeast inh inactive.
O=C(O)CCC(=O)N(Cc1cccnc1)Cc1cccc(F)c1 was read as CSC inhib inactive, Beta cell apopt inactive, Calb FLC inactive, Mdm2-MdmX inh inactive and NLRP3 yeast inh inactive.

Bioassay records from PubChem BioAssay.
